High-throughput results (PubChem BioAssay)
Only some compounds are listed: those with a hit (about 1.2% of all), similar ones and a draw of the others.
GalR3 antagonist: human GalR3 antagonism; 0.44% of 360,000 active; AID 651719; HEK293 GalR3-CNG cAMP membrane potential fluorescence; galR3 body fused to GalR1 C-terminus; inhibition, % at 3 µM; O60755;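 active = inhibition above the screen-wide average plus 3 SD, cut at about 13% in these data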;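 note: forskolin and galanin both at EC90 stimulate the cells; cAMP rise reported by CNG channel membrane potential dye signal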
Target sequence (O60755 1-299 limits assumed): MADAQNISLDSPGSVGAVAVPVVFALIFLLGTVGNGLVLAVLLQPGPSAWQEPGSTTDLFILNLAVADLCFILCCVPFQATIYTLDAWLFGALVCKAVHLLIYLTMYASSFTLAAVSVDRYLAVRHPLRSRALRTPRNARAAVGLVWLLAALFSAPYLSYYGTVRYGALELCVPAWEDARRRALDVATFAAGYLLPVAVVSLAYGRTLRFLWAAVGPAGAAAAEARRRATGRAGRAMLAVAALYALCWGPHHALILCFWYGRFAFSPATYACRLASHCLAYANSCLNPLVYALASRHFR
ASAP1 GAP inh: inhibitors of human ASAP1 ArfGAP activity | AID 624377 | Q9ULH1 | 0.19% of 360,000 active | inhibition, % at 16.5 µM | ASAP1-stimulated ARF1 GTP hydrolysis, GDP FP detection; in the data active = inhibition above about 25%
Rin1 Abl inh: blocks binding of human Rin1 to Abl | inhibition, % at 7.35 µM | 0.4% of 360,000 active | TR-FRET Rin1/Abl binding, biochemical; in the data active = inhibition above about 5%, passing the limit was not always enough
ARFGAP1 inhibitor: rat ARFGAP1 inhibition; Arfgap1-stimulated ARF1 GTP hydrolysis, GDP FP detection; inhibition, % at 16.5 µM; 0.26% of 360,000 active;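 active = inhibition above a per-plate limit, mean inhibition of low control wells plus 3 SD, cut at about 25% in these data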
Target sequence (Q62848 1-136 limits assumed): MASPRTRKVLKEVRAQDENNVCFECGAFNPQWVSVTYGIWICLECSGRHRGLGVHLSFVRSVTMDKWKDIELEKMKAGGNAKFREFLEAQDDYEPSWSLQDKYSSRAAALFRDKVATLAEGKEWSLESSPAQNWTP
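System: truncated rat Arfgap1 GAP domain / Benchmarks: high control wells lacking Arfgap1, low control full reaction with DMSO / Times: compound-enzyme preincubation 20 min, reaction 120 min, detection 60 min, 25 °C / Repeats: one replicate per compound / Also added: human ARF1(Δ1-17)-GTP substrate / Measured by: Tracer-displacement fluorescence polarization with EDTA stop, 620/688 nm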
GalR3 conf: confirmation of human galanin receptor 3 antagonists | shares compounds with GalR3 antagonist | inhibition, % at 3 µM | 59% of 1,600 active | HEK293 GalR3 CNG cAMP biosensor, membrane potential fluorescence; galR3 fused to GalR1 carboxy tail; challenged with forskolin and galanin at EC90;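 active = inhibition above the primary screen's cutoff, the mean inhibition of all screened compounds plus 3 SD, cut at about 13% in these data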
HEK-CNG parental: acts as nonspecific agonist in parental HEK-CNG cells | shares compounds with GalR3 antagonist | HEK293-CNG parental cells, cAMP membrane potential fluorescence; normalised: DMSO wells 0%, forskolin wells 100% | activation, % at 3 µM | 10% of 1,600 active; in the data active = activation above about 1.3%
Of the large screens only hits and unclear results are named; the others gave an inactive call (follow-up assays come after a bar, where shown).

CC(C)(CNC(=O)/C=C/c1ccc(F)cc1)CNC(=O)/C=C/c1ccc(F)cc1	GalR3 antagonist 31 | GalR3 conf 15 | HEK-CNG parental inactive
CC1=CC(C)(C)N2C(=O)C(=Nc3ccc(O)cc3)c3cccc1c32	GalR3 antagonist 16 | GalR3 conf inactive | HEK-CNG parental inactive
CCN=C1NC(CCc2ccccc2)C(C(=O)OC)=C(C)N1Cc1ccccc1C(F)(F)F (stereo not given)	none (no result: Rin1 Abl inh)
COc1ccc(CCNC(=O)c2ccc(OC)c(OC)c2)cc1OC	none
COc1ccccc1CCNC(=O)C(=O)NCC1OCCN1S(=O)(=O)c1ccc2c(c1)OCCO2 (stereo not given)	GalR3 antagonist 14 | GalR3 conf inactive | HEK-CNG parental inactive
O=C(Nc1ccc(F)cc1)C(c1cc2ccccc2o1)N1CCN(C(=O)c2ccco2)CC1 (stereo not given)	none (no result: Rin1 Abl inh)
COc1ccc(C(=O)c2coc(-c3ccccc3C(=O)O)c2C(=O)O)cc1	GalR3 antagonist 14 | GalR3 conf inactive | HEK-CNG parental inactive
COc1ccc(C(=O)N2CCCC(N3CCN(c4ccccc4OC)CC3)C2)c(OC)n1 (stereo not given)	none (no result: GalR3 antagonist) | GalR3 conf inactive | HEK-CNG parental inactive
C#CCNC(=O)C[C@H]1C[C@@]2(C(=O)OC)C(=C[C@H](COCc3ccccc3)O[C@@H]2C)N(Cc2ccc3c(c2)OCO3)C1=O	none (no result: Rin1 Abl inh)
COC(OC)c1ccnc(-c2ccc(OC(=O)c3cccs3)cc2)n1	GalR3 antagonist 17 | GalR3 conf inactive | HEK-CNG parental inactive
CCC(=O)Nc1ccc(F)c(Cl)c1	none (no result: GalR3 antagonist) | GalR3 conf inactive | HEK-CNG parental inactive
O=C(CC1CCCC1)N[C@H](C(=O)N1CCC[C@H]1C(=O)NC1CCCC1)c1ccccc1	none (no result: Rin1 Abl inh)
O=c1[nH]c2cccnc2c2ccsc12	GalR3 antagonist 23 | GalR3 conf 17 | HEK-CNG parental inactive
COc1cc2c(cc1OC)-c1cc(Nc3cccc(C)c3)nc(=O)n1CC2	GalR3 antagonist 53 | GalR3 conf 59 | HEK-CNG parental inactive
COc1cccc(-c2ccc(-c3noc(-c4cccs4)n3)c(OC)n2)c1	GalR3 antagonist 15 | GalR3 conf 13 | HEK-CNG parental inactive
COC(=O)C[C@H]1CC[C@@H](NC(=O)Nc2c(C)noc2C)[C@@H](CO)O1	none (no result: Rin1 Abl inh)
COCCCNC(=O)C(=O)NC1CCCCCC1	none
COc1cccc(-c2nc(CS(=O)(=O)CC(=O)Nc3cccc(C(C)=O)c3)c(C)o2)c1	none
Cc1ccc(Nc2ccc(C(=O)O)cc2N)cc1	GalR3 antagonist 15 (no result: Rin1 Abl inh) | GalR3 conf inactive | HEK-CNG parental inactive
COC(=O)[C@]12C[C@H](CC(=O)N3CCCCC3)C(=O)N(Cc3ccccc3)C1=C[C@H](C(C)(C)C)O[C@@H]2C	none (no result: Rin1 Abl inh)
Cc1ccc(NC(=O)CNc2ccc(Cl)c(Cl)c2)cc1S(=O)(=O)N(C)C	GalR3 antagonist 45 | GalR3 conf 90 | HEK-CNG parental inactive
O=C(CCC(=O)c1cccs1)OCC(=O)c1ccc(Cl)s1	none (no result: GalR3 antagonist) | GalR3 conf inactive | HEK-CNG parental inactive
Cc1ccc(O)c(-c2cc(-c3ccccc3[N+](=O)[O-])[nH]n2)c1	none
COc1ccc(C(=O)CSc2nnc(Cn3cnc4ccccc43)o2)cc1	GalR3 antagonist 95 | GalR3 conf 111 | HEK-CNG parental inactive
CCCCc1c(-c2ccccc2OC)ncn1Cc1cccc(F)c1F	none (no result: Rin1 Abl inh)
CCN(CC)S(=O)(=O)c1cccc(NC(=O)COC(=O)c2[nH]c(C)c(C(C)=O)c2C)c1	GalR3 antagonist 28 | GalR3 conf 97 | HEK-CNG parental inactive
O=C(NCC1CCN(C(=O)C(=O)c2cc3ccccc3o2)CC1)c1ccc2c(c1)OCC2	none (no result: Rin1 Abl inh)
CCOC(=O)c1c(NC(=O)CSc2cccc[n+]2[O-])sc(C(=O)Nc2ccccc2)c1C	none
O=C(O)CC12CC3CC(C1)CC(n1ncc(NCc4ccco4)c(Cl)c1=O)(C3)C2	GalR3 antagonist 15 | GalR3 conf inactive | HEK-CNG parental inactive
